pIC50: −log10 of the molar value. Calls of active or inactive are those of the source. No cut-off for these calls is given here.
How the values were obtained:
DU-145 [1] = experiment: Antiproliferative activity against human DU145 cells after 48 hrs by MTT assay; type: functional, cell-based; details: DU-145, 48 h
DU-145 [2] = experiment: Cell cycle arrest in human DU145 cells assessed as accumulation at G0/G1 phase at 2 uM after 48 hrs by FACS analysis (reference value: 53.60%); type: functional
DU-145 [3] = experiment: Cell cycle arrest in human DU145 cells assessed as accumulation at sub-G1 phase at 2 uM after 48 hrs by FACS analysis (reference value: 7.71%); type: functional
DU-145 [4] = experiment: Induction of apoptosis in human DU145 cells assessed as early apoptotic cells at 1 uM after 48 hrs by annexin-V/FITC/propidium iodide staining-based FACS analysis (reference value: 3.61%); type: functional
Calf thymus DNA [5] = experiment: Binding affinity to calf thymus double stranded DNA at 20 uM by CD spectroscopic method; type: nucleic-acid assay; details: Bos taurus
DU-145 [6] = experiment: Induction of apoptosis in human DU145 cells assessed as late apoptotic cells at 2 uM after 48 hrs by annexin-V/FITC/propidium iodide staining-based FACS analysis (reference value: 4.46%); type: functional
Calf thymus DNA [7] = experiment: Binding affinity to calf thymus double stranded DNA at 10 uM by spectrofluorimetric method; type: nucleic-acid assay; details: Bos taurus
MCF7 = experiment: Antiproliferative activity against human MCF7 cells after 48 hrs by MTT assay; type: functional, cell-based; details: MCF7, 48 h
HeLa = experiment: Antiproliferative activity against human HeLa cells after 48 hrs by MTT assay; type: functional, cell-based
DU-145 [8] = experiment: Cell cycle arrest in human DU145 cells assessed as accumulation at G2/M phase at 2 uM after 48 hrs by FACS analysis (reference value: 21.07%); type: functional
DU-145 [9] = experiment: Cell cycle arrest in human DU145 cells assessed as accumulation at sub-G1 phase at 1 uM after 48 hrs by FACS analysis (reference value: 7.71%); type: functional
DU-145 [10] = experiment: Induction of apoptosis in human DU145 cells assessed as late apoptotic cells at 1 uM after 48 hrs by annexin-V/FITC/propidium iodide staining-based FACS analysis (reference value: 4.46%); type: functional
DU-145 [11] = experiment: Induction of apoptosis in human DU145 cells assessed as viable cells at 2 uM after 48 hrs by annexin-V/FITC/propidium iodide staining-based FACS analysis (reference value: 91.44%); type: functional; details: DU-145, 48 h, read-out: Activity
A549 = experiment: Antiproliferative activity against human A549 cells after 48 hrs by MTT assay; type: functional, cell-based; details: A549, 48 h
DU-145 [12] = experiment: Cell cycle arrest in human DU145 cells assessed as accumulation at G2/M phase at 1 uM after 48 hrs by FACS analysis (reference value: 21.07%); type: functional
DU-145 [13] = experiment: Cell cycle arrest in human DU145 cells assessed as accumulation at G0/G1 phase at 1 uM after 48 hrs by FACS analysis (reference value: 53.60%); type: functional
Calf thymus DNA [14] = experiment: Binding affinity to calf thymus double stranded DNA at 25 uM by UV-vis spectroscopic method; type: nucleic-acid assay; details: Bos taurus
DU-145 [15] = experiment: Induction of apoptosis in human DU145 cells assessed as necrotic cells at 2 uM after 48 hrs by annexin-V/FITC/propidium iodide staining-based FACS analysis (reference value: 0.49%); type: functional
DU-145 [16] = experiment: Induction of apoptosis in human DU145 cells assessed as viable cells at 1 uM after 48 hrs by annexin-V/FITC/propidium iodide staining-based FACS analysis (reference value: 91.44%); type: functional; details: DU-145, 48 h, read-out: Activity
Calf thymus DNA [17] = experiment: Binding affinity to calf thymus double stranded DNA at 15 uM by ostwald viscometer; type: nucleic-acid assay; details: Bos taurus
DU-145 [18] = experiment: Cell cycle arrest in human DU145 cells assessed as accumulation at S phase at 2 uM after 48 hrs by FACS analysis (reference value: 16.22%); type: functional
DNA [19] = experiment: Induction of Escherichia coli pBR322 DNA cleavage at 20 uM incubated in presence of UV-light for 1 hr by agarose gel electrophoresis; type: nucleic-acid assay
Summary of the method: (§1)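 pBR322 plasmid DNA was incubated with 20 µM ligand, either in the dark or under UV-light irradiation for 1 h. Products were separated by gel electrophoresis. Irradiated DNA solution alone served as the control.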

NIH3T3 = experiment: Antiproliferative activity against mouse NIH/3T3 cells after 48 hrs by MTT assay; type: functional, cell-based; details: NIH3T3, 48 h
Calf thymus DNA [20] = experiment: Binding affinity to calf thymus double stranded DNA assessed as hypochromicity at 10 uM by […] method; type: nucleic-acid assay; details: Bos taurus
DU-145 [21] = experiment: Induction of apoptosis in human DU145 cells assessed as early apoptotic cells at 2 uM after 48 hrs by annexin-V/FITC/propidium iodide staining-based FACS analysis (reference value: 3.61%); type: functional
[22] = biological target: T1, Topoisomerase I (Bos taurus) (UniProt Q2HPH0); experiment: Inhibition of calf thymus DNA topoisomerase 1 at 20 uM using pBR322 DNA as substrate after 30 mins by agarose gel electrophoresis method
T1 sequence (whole entry): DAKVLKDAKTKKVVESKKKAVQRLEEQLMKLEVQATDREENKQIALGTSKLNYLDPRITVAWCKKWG

DU-145 [23] = experiment: Cell cycle arrest in human DU145 cells assessed as accumulation at S phase at 1 uM after 48 hrs by FACS analysis (reference value: 16.22%); type: functional
DU-145 [24] = experiment: Induction of apoptosis in human DU145 cells assessed as necrotic cells at 1 uM after 48 hrs by annexin-V/FITC/propidium iodide staining-based FACS analysis (reference value: 0.49%); type: functional
DNA [25] = experiment: Induction of Escherichia coli pBR322 DNA cleavage at 20 uM incubated in dark condition by agarose gel electrophoresis; type: nucleic-acid assay; summary of the method: as §1

Row | SMILES | pIC50 (DU-145 [1]) | Activity (DU-145 [2]) | Activity (DU-145 [3]) | Activity (DU-145 [4]) | Activity (Calf thymus DNA [5]) | Activity (DU-145 [6]) | Activity (Calf thymus DNA [7]) | pIC50 (MCF7) | pIC50 (HeLa) | Activity (DU-145 [8]) | Activity (DU-145 [9]) | Activity (DU-145 [10]) | viability at 2 µM (DU-145 [11]) | pIC50 (A549) | Activity (DU-145 [12]) | Activity (DU-145 [13]) | Activity (Calf thymus DNA [14]) | Activity (DU-145 [15]) | viability at 1 µM (DU-145 [16]) | Activity (Calf thymus DNA [17]) | also measured
1 | Cc1ccc(-c2nc(C(c3c[nH]c4ccc(Br)cc34)c3c[nH]c4ccc(Br)cc34)cc3c2[nH]c2ccccc23)cc1 | 5.73 | 15.92% | 6.05% | 6.43% | Active | 3.12% | Active | 5.23 | 5.60 | 57.12% | 5.57% | 6.43% | 63.6% | 5.60 | 22.04% | 54.58% | Active | 0.47% | 87% | Active | Activity (DU-145 [18]): 19.52%; Activity (DNA [19]): Active; pIC50 (NIH3T3): 3.90; Activity (Calf thymus DNA [20]): 10 to 12%; Activity (DU-145 [21]): 32.76%; inhibition [22]: Active; Activity (DU-145 [23]): 16.37%; Activity (DU-145 [24]): 0.12%; Activity (DNA [25]): Not Active
2 | Fc1ccc(-c2nc(C(c3c[nH]c4ccccc34)c3c[nH]c4ccccc34)cc3c2[nH]c2ccccc23)cc1 | 5.74 | 13.58% | 4.93% | 8.49% | Active | 5.06% | Active | 5.07 | 5.49 | 62.86% | 6.91% | 6.55% | 55.5% | 5.69 | 57.46% | 15.15% | Active | 1.14% | 84.7% | Active | Activity (DU-145 [18]): 17.41%; Activity (DNA [19]): Active; pIC50 (NIH3T3): 3.85; Activity (Calf thymus DNA [20]): 10 to 12%; Activity (DU-145 [21]): 38.28%; inhibition [22]: Active; Activity (DU-145 [23]): 19.16%; Activity (DU-145 [24]): 0.23%; Activity (DNA [25]): Not Active

From ChEMBL document CHEMBL4138165, “Design, synthesis and biological evaluation of new β-carboline-bisindole compounds as DNA binding, photocleavage agents and topoisomerase I inhibitors” (Eur J Med Chem, 2018)
